# Source: PubChem (several laboratories)
# The sample as a whole holds a higher share of hits than the screen did.
# NOD2-RIPK2 inh: blocks binding of human NOD2 to RIPK2. CHO BLA complementation NOD2-RIPK2, CCF4 ratio. 0.38% of 360,000 active. inhibition, % at 4.98 µM. O43353; in the data active means inhibition above about 21%;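 further: 0% = vehicle only and 100% = reference blocker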
# UPR CHOP act: activators of apoptotic arm of unfolded protein response (CHOP); CHO-CHOP luciferase reporter, UPR activation, luminescence; percent of tunicamycin response over DMSO baseline; activation, % at 10 µM; 0.34% of 330,000 active;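 active means at 10 µM dose, activation of 40% or more, normalized to positive control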;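 further: 100% = tunicamycin at 10 µg/mL and 0% = DMSO alone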
#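 System: CHO CHOP reporter cells. Amount: 500 cells per well. Buffer or medium: F12 medium, 10% FBS. Compound dosing: one dose, 10 µM in 0.5% DMSO. Incubation: 6 h compound exposure at 37 °C after overnight seeding. Technique: Steady-Glo luciferase luminescence. Benchmarks: tunicamycin and DMSO controls.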
# TLR9-MyD88 block: blocks human TLR9 binding to MyD88; Q9NR96+Q99836; CHO BLA complementation TLR9-MyD88, CCF4 FRET ratio; inhibition, % at 4.98 µM; 0.21% of 340,000 active;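 active means inhibition above the mean over all tested compounds plus 3 SD, cut at about 21% in these data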;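 further: 0% = DMSO only wells and 100% = clavulanate BLA inhibitor control wells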
# TLR4 MyD88 comp: inhibitors of human TLR4-MyD88 binding; HeLa CL3-4 TLR4/MyD88 BLA complementation, FRET ratio; inhibition, % at 8.4 µM; 0.18% of 200,000 active; AID 861; O00206+Q99836; in the data active means inhibition above about 25%;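 further: 0% = vehicle and 100% = reference inhibitor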
# CHOP inh: inhibitors of CHOP induction in ER stress response; CHO-K1 CHOP-promoter luciferase, tunicamycin-induced, 15-18 h; inhibition, % at 10 µM; 3.8% of 220,000 active;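 active means compounds that reduced the stress-induced luciferase reporter signal by more than about 70% of percent inhibition, limit read from the data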;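 further: 0% = tunicamycin plus vehicle and 100% = wells without tunicamycin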
# XBP1 UPR activ: adaptive UPR (XBP1) activation; AID 463104; CHO-XBP1 luciferase reporter, IRE1-XBP1 UPR activation, luminescence; percent of tunicamycin response, DMSO as zero; 0.33% of 330,000 active; activation, % at 20 µM;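 active means versus positive control, 20 µM dose yields 30% or more activation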;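 further: 100% = tunicamycin at 10 µg/mL and 0% = DMSO only wells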
#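 Signal: luciferase luminescence; Assay system: CHO-XBP1 luciferase reporter cells; Amount: one thousand reporter cells per well; Dosing: 20 µM single concentration, DMSO 1%; Benchmarks: high control tunicamycin 10 µg/mL final, low control DMSO vehicle only; Schedule: 6 h compound exposure at 37 °C, 5% CO2; Evaluation: percent activation relative to tunicamycin reference.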
# Starred values were filed as active, the others as inactive; / = no result shown.
SMILES,NOD2-RIPK2 inh,UPR CHOP act,TLR9-MyD88 block,TLR4 MyD88 comp,CHOP inh,XBP1 UPR activ
CC(=O)c1ccc(N2CCN(c3ccc(C(F)(F)F)cn3)CC2)cc1,-9,/,-4,17,83*,/
CCc1ccc(-c2nc(CN3CCC(C(=O)N4CCN(c5ccccc5)CC4)CC3)c(C)o2)cc1,11,2,1,-18,98*,4
CSc1c(CC(=O)NCCCO)n(Cc2ccccc2)c2ccccc12,-3,0,-5,/,/,-2
C#CCOCCOCCOCCNc1nc(N2CCN(C(=O)CCCCCCCCCCNC(=O)Cn3cc(C[C@@H](C)O)nn3)CC2)nc(N2CCN(C(=O)CCCCCCCCCCNC(=O)[C@H](CCCN=C(N)N)n3cc(C[C@@H](C)CC)nn3)CC2)n1,24*,1,19,/,/,4
COc1ccc(NC(=O)NCCCN2CCN(c3cc(C)ccc3C)CC2)cc1,-7,-1,-8,-5,72*,-6
Cc1nn(-c2ccc(F)cc2)c(Cl)c1/C=C1\C(=O)Nc2ccccc21,0,1,5,11,94*,2
CCc1ccc(C2CC(c3ccco3)=NN2S(C)(=O)=O)cc1 (stereo not given),0,-2,1,4,73*,-7
Cc1ccc(C(=O)CC(=O)c2cccc(F)c2)c(O)c1,-5,21,1,-6,89*,11
O=C1COc2ccc(N3C(=O)C=CC3=O)cc2N1,/,-1,/,1,95*,-5
CCCCCCn1c(CN2CCN(CCO)CC2)nc2c1c(=O)n(C)c(=O)n2C,-4,0,-2,2,-6,-1
Cc1ccc(NC(=O)C(C)c2ccc(-c3ccccc3)c(F)c2)cc1 (stereo not given),5,-1,2,0,73*,-2
CCCCOC(=O)c1ccc(S(N)(=O)=O)o1,-3,6,7,-6,2,0
COc1ccc([N+](=O)[O-])cc1NC(=S)NC(NC(=O)C(c1ccccc1)c1ccccc1)C(Cl)(Cl)Cl (stereo not given),-6,15,-8,-26,73*,2
Cc1cc(Cl)c(S(N)(=O)=O)cc1OCC(=O)NC1CCCCC1,1,0,5,/,/,-1
Cc1cccc(-c2nnc(NC(=O)c3ccc(Cl)cc3)o2)c1,5,1,-4,0,79*,3
N#C/C(=C/c1cn(-c2ccccc2)nc1-c1cccc(OCc2ccccc2)c1)C(=O)NCCCn1ccnc1,8,5,17,-5,2,0
COC(=O)c1ccc(/C=C2\CCn3c2nc2cc(C(=O)O)ccc2c3=O)cc1,-14,2,-3,/,/,-3
COc1cccc(-c2oc3c(c2C(=O)OCCN(C)C)C(O)CCC3)c1 (stereo not given),-16,/,/,/,/,/
NC(=O)c1cccc(-c2ccnc3c2CC(C(=O)NCc2cccc(Cl)c2)O3)c1 (stereo not given),-4,/,/,/,/,/
CCOC(=O)c1ccc(NC(=O)Cn2nnc(-c3ccccc3)n2)cc1,6,-3,7,-4,61,-1
COc1ccc2[nH]cc(CCNC(=O)/C=C/[C@H]3O[C@@H](n4cnc5c(NC(=O)c6ccccc6)ncnc54)[C@H](O)[C@@H]3O)c2c1,-2,/,/,/,/,/
N#Cc1ccccc1OCCN1C(=O)c2ccccc2C1=O,0,8,-9,14,-5,6
CN(C(=O)c1cccc(NC(=O)Cc2ccc(NC(=O)C3CCN(C(=O)C4CCC4)CC3)cc2)c1)C1CC1,-9,/,-3,/,/,/
CCOc1ccccc1NC(=O)C(NC(=O)C1CCC(C)CC1)C(C)C (stereo not given),-5,-1,1,-15,73*,-1
CCc1cc(-c2nnn(-c3cc(C(C)C)ccc3C)c2CC)ccc1-c1cn(CCc2c[nH]c3ccccc23)nn1,-5,/,-4,/,/,/
CC12CCC(c3nnc(SCc4ccc(Cl)cc4)nc31)C2(C)C (stereo not given),-3,-1,-2,8,74*,-1
Cc1ccc(-c2nc(SCC(N)=O)c(C#N)c3c2CCCC3)cc1,2,2,10,6,83*,-2
CC1CC(C)(C)CC2(C1)NC(=O)N(CC(=O)OCC(=O)Nc1cc(S(=O)(=O)N3CCCCC3)ccc1Cl)C2=O (stereo not given),-4,/,-15,/,/,/
CCOC(=O)c1c(-c2ccccc2)csc1NC(=O)C1CCCO1 (stereo not given),-10,0,-8,-1,83*,4
